Converted amounts (≈) assume the structure as drawn.
Key:
[1] = Aqueous solubility in pH 6.8 buffer solution by HPLC analysis; type: physicochemical
[2] = MRT in Crl:CD(SD) rat at 3 mg/kg, po by LC-MS/MS analysis; type: ADME, organism-based; settings: in vivo
Procedure, shortened: (§1)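 Rats were dosed i.v. at 0.2 mg/kg and p.o. at 3.0 mg/kg. Oral dosing was a suspension in 0.5% methyl cellulose or in corn oil, depending on the compound. Vd and CL came from i.v. dosing. Values are means of three animals.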

[3] = Metabolic stability in rat liver microsomes at 1 uM after 20 mins in presence of NADPH by HPLC analysis; type: ADME, microsome
[4] = Volume of distribution in Crl:CD(SD) rat at 0.2 mg/kg, iv by LC-MS/MS analysis; type: ADME, organism-based; settings: in vivo; procedure, shortened: as §1
[5] = Tmax in Crl:CD(SD) rat at 3 mg/kg, po by LC-MS/MS analysis; type: ADME, organism-based; settings: in vivo; procedure, shortened: as §1
[6] = Oral bioavailability in Crl:CD(SD) rat at 3 mg/kg by LC-MS/MS analysis; type: ADME, organism-based; settings: in vivo; procedure, shortened: as §1
[7] = AUC in Crl:CD(SD) rat at 3 mg/kg, po by LC-MS/MS analysis; type: ADME, organism-based; settings: in vivo
Procedure, shortened: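 Rats dosed orally at 3.0 mg/kg as a suspension in either 0.5% methyl cellulose or corn oil, depending on the compound. […] AUCpo is reported as ng·h/mL and is the mean of measurements in three animals.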

[8] = Cmax in Crl:CD(SD) rat at 3 mg/kg, po by LC-MS/MS analysis; type: ADME, organism-based; parameters: dose 3 mg/kg, route oral; settings: in vivo; procedure, shortened: as §1
[9] = Retention time in human liver microsomes at 1 uM by HPLC analysis; type: ADME, microsome
Procedure, shortened: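 Incubated for 30 min with human liver microsomes. Parent and metabolites were analysed by HPLC and LC/MSⁿ, giving retention times, [M+H]⁺ and major fragment ions.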

[10] = Clearance in Crl:CD(SD) rat at 0.2 mg/kg, iv by LC-MS/MS analysis; type: ADME, organism-based; settings: in vivo; procedure, shortened: as §1
[11] = Metabolic stability in human liver microsomes at 1 uM after 20 mins in presence of NADPH by HPLC analysis; type: ADME, microsome
[12] = pH 6.8 buffer solution, read-out: solubility

Row | SMILES | solubility [1, 12] [µg/mL] | MRT [2] [h] | remaining at 20 min, 1 µM [3] [µL/min/mg] | Vd [4] [L/kg] | Tmax [5] [h] | bioavailability [6] [%] | AUC [7] [ng·h/mL] | Cmax [8] [ng/mL] | Retention_time [9] [min] | clearance [10] [mL/min/kg] | Stability [11] [µL/min/mg] | solubility ([1]; buffer)
1 | Cc1cc(-c2nc3cccnn3c2-c2ccnc(NC(=O)c3ccc(C)[n+]([O-])c3)c2)ccc1F | 2.4 (≈ 5.28 µM) | – | 23 | – | – | – | – | – | – | – | – | –
2 | Cc1cc(C(=O)Nc2cc(-c3c(-c4ccc(F)c(C)c4)nc4cccnn34)ccn2)ccn1 | 0.15 (≈ 0.342 µM) | – | 65 | – | – | – | – | – | 33.4 | – | 132 | –
3 | Cc1cc(-c2nc3cccnn3c2-c2ccnc(NC(=O)c3ccncc3)c2)ccc1F | 0.75 (≈ 1.77 µM) | – | 75 | – | – | – | – | – | – | – | 177 | –
4 | Cc1ccc(C(=O)Nc2cc(-c3c(-c4ccc(F)c(C)c4)nc4cccnn34)ccn2)cn1 | 0.38 (≈ 0.867 µM) | – | 53 | – | – | – | – | – | – | – | – | –
5 | Cc1cc(-c2nc3cccnn3c2-c2ccnc(NC(=O)c3cccnc3)c2)ccc1F | 0.92 (≈ 2.17 µM) | – | 71 | – | – | – | – | – | – | – | – | –

Continued, values first:

Row | solubility [1, 12] [µg/mL] | MRT [2] [h] | remaining at 20 min, 1 µM [3] [µL/min/mg] | Vd [4] [L/kg] | Tmax [5] [h] | bioavailability [6] [%] | AUC [7] [ng·h/mL] | Cmax [8] [ng/mL] | Retention_time [9] [min] | clearance [10] [mL/min/kg] | Stability [11] [µL/min/mg] | solubility ([1]; buffer) | SMILES
6 | 0.91 (≈ 2 µM) | 5.32 | 16 | 1.38 | 2 | 13.5 | 703 | 75 | 23 | 10 | – | – | Cc1cc(-c2nc3cccnn3c2-c2ccnc(NC(=O)c3cc[n+]([O-])c(C)c3)c2)ccc1F
7 | – | 5.63 | – | 1.38 | 1.67 | 42.6 | 2130 | 190 | – | 10 | – | Insoluble | Cc1cc(-c2nc3cccnn3c2-c2ccnc(NC(=O)c3cc[n+]([O-])c(C)c3)c2)ccc1F.O=S(=O)(O)O
